From ChEMBL document CHEMBL1671831, “TSPO 18 kDa (PBR) Targeted Photosensitizers for Cancer Imaging (PET) and PDT” (ACS Med Chem Lett, 2011)
Activity calls are given as the source filed them. The calls are words filed in the database; no cut-off is given here.

How the values were obtained:
[1] = test system: MDA-MB-231; experiment: Cellular uptake in human MDA-MB-231 cells at 0.1 uM by fluorescence spectroscopy; assay type: ADME, cell-based; details: mda-mb-231, 0.1 µM
Outline: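 MDA-MB-231 cells. Uptake measured by fluorescence spectroscopy with excitation at 412 nm and emission scanned from 550 to 750 nm (maximum at 678 nm). Conjugate uptake compared with and without the TSPO ligand PK 11195 analogue.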

[2] = target: T1, Translocator protein (Homo sapiens, UniProt P30536); experiment: Binding affinity to PBR
T1 sequence (P30536 whole entry): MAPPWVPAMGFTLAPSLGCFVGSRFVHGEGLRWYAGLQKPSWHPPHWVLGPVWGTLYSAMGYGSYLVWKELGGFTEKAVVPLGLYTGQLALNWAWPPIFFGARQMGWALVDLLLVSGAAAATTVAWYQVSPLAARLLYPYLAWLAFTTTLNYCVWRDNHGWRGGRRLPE

[3] = test system: MDA-MB-231; experiment: Antitumor activity against human MDA-MB-231 cells xenografted in SCID mouse assessed as tumor free mouse at 5 umol/kg measured on day 60; assay type: functional
[4] = test system: MDA-MB-231; experiment: Drug level in human MDA-MB-231 cells xenografted in SCID mouse after 24 hrs by microPET analysis; assay type: functional, cell-based
Outline: (§1)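 Scid mice bearing MDA-231 tumours given the 124I-labelled conjugate at 50 μCi (about 40 ng) per mouse. MicroPET coronal emission imaging at 24, 48, 72 and 96 h after injection, plus biodistribution with three mice per group. Mean with standard deviation.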

[5] = target: T1, Translocator protein; experiment: Displacement of [3H]-PK11195 from PBR after 1 hr by scintillation counting
[6] = test system: MDA-MB-231; experiment: Drug level in human MDA-MB-231 cells xenografted in SCID mouse after 48 to 96 hrs by microPET analysis; assay type: functional, cell-based; details: tested as the 124I-labelled form; outline: as §1
[7] = Drug level in human U87 cells xenografted in BALB/c mouse after 24 hrs […]; assay type: ADME, cell-based, U-87MG ATCC; details: in vivo, in the assay text read “nude mouse” for “BALB/c mouse”
Outline: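 Nude mice bearing U87 tumours given the 124I-labelled agent. Tumour and organ uptake taken by biodistribution 24 h after injection. Mean with standard deviation.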

[8] = Drug level in […] cells xenografted BALB/c mouse gut after 24 hrs by microPET analysis; assay type: ADME, cell-based; details: in vivo
Outline: (§2)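 Balb/c mice bearing EMT6 tumours given the 124I-labelled agent. Uptake in organs and tumour taken by biodistribution 24 h after injection, with microPET coronal emission imaging. Mean with standard deviation.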

[9] = test system: Spleen; experiment: Drug level in […] cells xenografted BALB/c mouse spleen after 24 hrs by microPET analysis; assay type: ADME, cell-based; details: in vivo; outline: as §2
[10] = test system: Heart; experiment: Drug level in […] cells xenografted BALB/c mouse heart after 24 hrs by microPET analysis; assay type: ADME, cell-based; details: in vivo; outline: as §2
[11] = test system: Lung; experiment: Drug level in […] cells xenografted BALB/c mouse lungs after 24 hrs by microPET analysis; assay type: ADME, cell-based; details: in vivo; outline: as §2
[12] = test system: Blood; experiment: Drug level in […] cells xenografted BALB/c mouse blood after 24 hrs by microPET analysis; assay type: ADME, cell-based; details: in vivo; outline: as §2
[13] = test system: Stomach; experiment: Drug level in […] cells xenografted BALB/c mouse stomach after 24 hrs by microPET analysis; assay type: ADME, cell-based; details: in vivo; outline: as §2
[14] = test system: Muscle tissue; experiment: Drug level in […] cells xenografted BALB/c mouse muscle after 24 hrs by microPET analysis; assay type: ADME, cell-based; details: in vivo; outline: as §2
[15] = test system: Kidney; experiment: Drug level in […] cells xenografted BALB/c mouse kidney after 24 hrs by microPET analysis; assay type: ADME, cell-based; details: in vivo; outline: as §2
[16] = test system: Brain; experiment: Drug level in […] cells xenografted BALB/c mouse brain after 24 hrs by microPET analysis; assay type: ADME, cell-based; details: in vivo; outline: as §2
[17] = test system: Liver; experiment: Drug level in […] cells xenografted BALB/c mouse liver after 24 hrs by microPET analysis; assay type: ADME, cell-based; details: in vivo; outline: as §2

For C=Cc1c(C)c2cc3nc(c4c5[nH]c(cc6nc(cc1[nH]2)C(C)=C6CC)c(C)c5C(=O)C4)[C@@H](CCC(=O)NCCCCCCNC(=O)c1cc2ccccc2c(-c2ccccc2I)n1)[C@@H]3C, the Drug uptake [1] was “Active”, the Kd [2] was 40 nM and the Activity [3] was 20%. The Drug uptake [4] was “Active” and the IC50 [5] was 310 nM.

For C=Cc1c(C)c2cc3nc(c4c5[nH]c(cc6nc(cc1[nH]2)C(C)=C6CC)c(C)c5C(=O)C4)[C@@H](CCC(=O)N(C)CCCCCCN(C)C(=O)c1cc2ccccc2c(-c2ccccc2I)n1)[C@@H]3C, the IC50 [5] was 210 nM.

With C=Cc1c(C)c2cc3nc(c4c5[nH]c(cc6nc(cc1[nH]2)C(C)=C6CC)c(C)c5C(=O)C4)[C@@H](CCC(=O)NCCCCCCN)[C@@H]3C the Drug uptake [1] was “Active”, the Activity [3] was 0% and the IC50 [5] was 25000 nM.

With CCCCCCOC(C)c1c(C)c2cc3nc(c4c5[nH]c(cc6nc(cc1[nH]2)C(C)=C6CC)c(C)c5C(=O)C4)[C@@H](CCC(=O)NCCCCCCNC(=O)c1cc2ccccc2c(-c2ccccc2I)n1)[C@@H]3C (stereo partly specified) the Drug uptake [4] was “Active” and the Drug uptake [6] was “Active”.

With C=Cc1c(C)c2cc3nc(c4c5[nH]c(cc6nc(cc1[nH]2)C(C)=C6CC)c(C)c5C(=O)C4)[C@@H](CCC(=O)NCCN)[C@@H]3C the IC50 [5] was 5600 nM.

In the case of CCC(C)N(C)C(=O)c1cc2ccccc2c(-c2ccccc2[124I])n1 (stereo unspecified), the Drug uptake [7] is reported as “Not Active”.

Molecule C=Cc1c(C)c2cc3nc(c4c5[nH]c(cc6nc(cc1[nH]2)C(C)=C6CC)c(C)c5C(=O)C4)[C@@H](CCC(=O)N(C)CCN(C)C(=O)c1cc2ccccc2c(-c2ccccc2I)n1)[C@@H]3C has an IC50 [5] of 1000 nM.

In the case of CCC(C)N(C)C(=O)c1cc2ccccc2c(-c2ccccc2I)n1 (stereo unspecified), the Drug uptake [8] is reported as “Not Active”, the Drug uptake [9] is reported as “Not Active” and the Drug uptake [10] is reported as “Not Active”. The Drug uptake [11] was “Not Active”, the Drug uptake [12] was “Not Active” and the Drug uptake [13] was “Not Active”. For the same molecule, the Drug uptake [14] was “Not Active”, the Drug uptake [15] was “Not Active” and the Drug uptake [16] was “Not Active”. For the same molecule, the IC50 [5] was 620 nM and the Drug uptake [17] was “Not Active”.

With C=Cc1c(C)c2cc3nc(c4c5[nH]c(cc6nc(cc1[nH]2)C(C)=C6CC)c(C)c5C(=O)C4)[C@@H](CCC(=O)NCCNC(=O)c1cc2ccccc2c(-c2ccccc2I)n1)[C@@H]3C the IC50 [5] was 2200 nM.
